Experimental data taken from ChEMBL document CHEMBL1671627, “Increasing trends in antimicrobial resistance among clinically important anaerobes and Bacteroides fragilis isolates causing nosocomial infections: emerging resistance to carbapenems” (2008).
In brackets after ≈: the same amount, converted by molar mass.

Assays:
Assay type in all cases: functional
[1] = test system: Finegoldia magna; assay: Antibacterial activity against beta-lactamase producing Finegoldia magna assessed as susceptible isolates by CLSI agar dilution method
[2] = test system: Finegoldia magna; assay: Antibacterial activity against beta-lactamase producing Finegoldia magna assessed as resistant isolates by CLSI agar dilution method
[3] = test system: Prevotella bivia; assay: Antibacterial activity against Prevotella bivia assessed as resistant isolates by CLSI agar dilution method
[4] = test system: Bacteroides uniformis; assay: Antibacterial activity against beta-lactamase producing Bacteroides uniformis by CLSI agar dilution method in presence of Tazobactam
Method in brief: (§1)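 Agar dilution per CLSI guidelines on nonduplicate anaerobic bloodstream isolates collected at NTUH, January to December 2006. Isolates were spotted by Steers replicator onto supplemented Brucella blood agar and incubated anaerobically for 48 h at 35°C. MIC was the lowest drug concentration that inhibited growth. B. fragilis ATCC 25285, B. thetaiotaomicron ATCC 29741 and E. lentum ATCC 43055 were run as QC in each run.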

[5] = test system: Peptostreptococcus anaerobius; assay: Antibacterial activity against beta-lactamase producing Peptostreptococcus anaerobius assessed as susceptible isolates by CLSI agar dilution method in presence of Tazobactam
Method in brief: (§2)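 CLSI agar dilution MICs for anaerobic blood isolates (nonduplicate) collected from bloodstream-infection patients at a Taiwanese tertiary hospital, January–December 2006. Isolates were spotted by Steers replicator onto supplemented Brucella blood agar and incubated anaerobically for 48 h at 35°C. MIC was the lowest drug concentration inhibiting growth. Each run included B. fragilis ATCC 25285, B. thetaiotaomicron ATCC 29741 and E. lentum ATCC 43055 as quality-control strains.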

[6] = test system: Phocaeicola vulgatus; assay: Antibacterial activity against beta-lactamase producing Bacteroides vulgatus assessed as susceptible isolates by CLSI agar dilution method
[7] = test system: Finegoldia magna; assay: Antibacterial activity against beta-lactamase producing Finegoldia magna by CLSI agar dilution method
[8] = test system: Prevotella melaninogenica; assay: Antibacterial activity against Prevotella melaninogenica by CLSI agar dilution method
[9] = test system: Parvimonas micra; assay: Antibacterial activity against beta-lactamase producing Micromonas micros by CLSI agar dilution method
[10] = test system: Peptostreptococcus anaerobius; assay: Antibacterial activity against beta-lactamase producing Peptostreptococcus anaerobius by CLSI agar dilution method
[11] = test system: Peptostreptococcus anaerobius; assay: Antibacterial activity against beta-lactamase producing Peptostreptococcus anaerobius assessed as resistant isolates by CLSI agar dilution method in presence of Tazobactam
Method in brief: (§3)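 207 nonduplicate anaerobic blood isolates from patients with bloodstream infections at NTUH, collected January–December 2006. MICs were determined by agar dilution following CLSI guidelines. Inocula were applied with a Steers replicator onto supplemented Brucella blood agar and incubated 48 h at 35°C in an anaerobic chamber. MIC was the lowest concentration inhibiting growth. B. fragilis ATCC 25285, B. thetaiotaomicron ATCC 29741 and E. lentum ATCC 43055 served as controls in each run.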

[12] = test system: Clostridium septicum; assay: Antibacterial activity against beta-lactamase producing Clostridium septicum by CLSI agar dilution method
[13] = test system: Fusobacterium mortiferum; assay: Antibacterial activity against Fusobacterium mortiferum assessed as resistant isolates by CLSI agar dilution method in presence of Tazobactam; method in brief: as §3
[14] = test system: Bacteroides fragilis; assay: Antibacterial activity against Bacteroides fragilis assessed as resistant isolates by CLSI agar dilution method in presence of Tazobactam; method in brief: as §3
[15] = test system: Prevotella bivia; assay: Antibacterial activity against Prevotella bivia by CLSI agar dilution method
[16] = test system: Peptostreptococcus anaerobius; assay: Antibacterial activity against beta-lactamase producing Peptostreptococcus anaerobius assessed as resistant isolates by CLSI agar dilution method
[17] = test system: Parvimonas micra; assay: Antibacterial activity against beta-lactamase producing Micromonas micros assessed as resistant isolates by CLSI agar dilution method
[18] = test system: Clostridium tertium; assay: Antibacterial activity against beta-lactamase producing Clostridium tertium by CLSI agar dilution method in presence of Tazobactam; method in brief: as §2
[19] = test system: Prevotella intermedia; assay: Antibacterial activity against Prevotella intermedia by CLSI agar dilution method
[20] = test system: Finegoldia magna; assay: Antibacterial activity against beta-lactamase producing Finegoldia magna assessed as resistant isolates by CLSI agar dilution method in presence of Tazobactam; method in brief: as §3
[21] = test system: Bacteroides thetaiotaomicron; assay: Antibacterial activity against beta-lactamase producing Bacteroides thetaiotaomicron assessed as resistant isolates by CLSI agar dilution method in presence of Tazobactam; method in brief: as §3
[22] = test system: Parvimonas micra; assay: Antibacterial activity against beta-lactamase producing Micromonas micros assessed as resistant isolates by CLSI agar dilution method in presence of Tazobactam; method in brief: as §3
[23] = test system: Prevotella bivia; assay: Antibacterial activity against Prevotella bivia assessed as susceptible isolates by CLSI agar dilution method
[24] = test system: Fusobacterium nucleatum; assay: Antibacterial activity against Fusobacterium nucleatum assessed as susceptible isolates by CLSI agar dilution method in presence of clavulanate; method in brief: as §1
[25] = test system: Parvimonas micra; assay: Antibacterial activity against beta-lactamase producing Micromonas micros assessed as resistant isolates by CLSI agar dilution method in presence of clavulanate; method in brief: as §3
[26] = test system: Peptostreptococcus anaerobius; assay: Antibacterial activity against beta-lactamase producing Peptostreptococcus anaerobius by CLSI agar dilution method in presence of clavulanate; method in brief: as §2
[27] = test system: Prevotella bivia; assay: Antibacterial activity against Prevotella bivia by CLSI agar dilution method in presence of clavulanate; method in brief: as §1
[28] = test system: Bacteroides uniformis; assay: Antibacterial activity against beta-lactamase producing Bacteroides uniformis assessed as resistant isolates by CLSI agar dilution method in presence of clavulanate; method in brief: as §3
[29] = test system: Bacteroides uniformis; assay: Antibacterial activity against beta-lactamase producing Bacteroides uniformis by CLSI agar dilution method in presence of clavulanate; method in brief: as §1
[30] = test system: Phocaeicola vulgatus; assay: Antibacterial activity against beta-lactamase producing Bacteroides vulgatus by CLSI agar dilution method in presence of clavulanate; method in brief: as §2
[31] = test system: Prevotella bivia; assay: Antibacterial activity against Prevotella bivia assessed as resistant isolates by CLSI agar dilution method in presence of clavulanate; method in brief: as §3
[32] = test system: Clostridium tertium; assay: Antibacterial activity against beta-lactamase producing Clostridium tertium by CLSI agar dilution method in presence of clavulanate; method in brief: as §2
[33] = test system: Peptoniphilus asaccharolyticus; assay: Antibacterial activity against beta-lactamase producing Peptoniphilus asaccharolyticus assessed as susceptible isolates by CLSI agar dilution method in presence of clavulanate; method in brief: as §2
[34] = test system: Clostridium septicum; assay: Antibacterial activity against beta-lactamase producing Clostridium septicum by CLSI agar dilution method in presence of clavulanate; method in brief: as §2
[35] = test system: Bacteroides uniformis; assay: Antibacterial activity against beta-lactamase producing Bacteroides uniformis assessed as susceptible isolates by CLSI agar dilution method in presence of clavulanate; method in brief: as §1
[36] = test system: Bacteroides fragilis; assay: Antibacterial activity against Bacteroides fragilis assessed as susceptible isolates by CLSI agar dilution method in presence of clavulanate; method in brief: as §1
[37] = test system: Veillonella parvula; assay: Antibacterial activity against Veillonella parvula by CLSI agar dilution method in presence of clavulanate; method in brief: as §1
[38] = test system: Finegoldia magna; assay: Antibacterial activity against beta-lactamase producing Finegoldia magna by CLSI agar dilution method in presence of clavulanate; method in brief: as §2
[39] = test system: Peptoniphilus asaccharolyticus; assay: Antibacterial activity against beta-lactamase producing Peptoniphilus asaccharolyticus assessed as resistant isolates by CLSI agar dilution method in presence of clavulanate; method in brief: as §3

**Q.** For `CCN1CCN(C(=O)N[C@@H](C(=O)N[C@@H]2C(=O)N3[C@@H]2SC(C)(C)[C@@H]3C(=O)O)c2ccccc2)C(=O)C1=O` [PIPERACILLIN], which Activity [1] is on record?
**A.** The Activity was 97%.

**Q.** And the Activity [2]?
**A.** Its Activity is 3%.

**Q.** And the Activity [3]?
**A.** The Activity was 22%.

**Q.** And the MIC50 [4]?
**A.** Its MIC50 is 8 µg/mL.

**Q.** What about the MIC90 [4] of the same compound?
**A.** The MIC90 was 16 µg/mL.

**Q.** What about the Activity [5] of the same compound?
**A.** The Activity was 97%.

**Q.** What about the Activity [6] of the same compound?
**A.** The Activity was 35%.

**Q.** And the MIC50 [7]?
**A.** Its MIC50 is 0.12 µg/mL (≈ 0.232 µM).

**Q.** And the MIC90 [7]?
**A.** The MIC90 was 8 µg/mL (≈ 15.5 µM).

**Q.** What about the MIC50 [8] of the same compound?
**A.** Its MIC50 is 16 µg/mL (≈ 30.9 µM).

**Q.** What about the MIC90 [8] of the same compound?
**A.** The MIC90 was 128 µg/mL (≈ 247 µM).

**Q.** And the MIC50 [9]?
**A.** The MIC50 was 0.12 µg/mL (≈ 0.232 µM).

**Q.** What about the MIC90 [9] of the same compound?
**A.** Its MIC90 is 8 µg/mL (≈ 15.5 µM).

**Q.** What about the MIC50 [10] of the same compound?
**A.** Its MIC50 is 0.12 µg/mL (≈ 0.232 µM).

**Q.** And the MIC90 [10]?
**A.** Its MIC90 is 8 µg/mL (≈ 15.5 µM).

**Q.** And the Activity [11]?
**A.** The Activity was 0%.

**Q.** And the MIC50 [12]?
**A.** Its MIC50 is 0.25 µg/mL (≈ 0.483 µM).

**Q.** What about the MIC90 [12] of the same compound?
**A.** Its MIC90 is 2 µg/mL (≈ 3.86 µM).

**Q.** And the Activity [13]?
**A.** The Activity was 0%.

**Q.** What about the Activity [14] of the same compound?
**A.** The Activity was 2%.

**Q.** And the MIC50 [15]?
**A.** The MIC50 was 16 µg/mL (≈ 30.9 µM).

**Q.** What about the MIC90 [15] of the same compound?
**A.** Its MIC90 is 128 µg/mL (≈ 247 µM).

**Q.** What about the Activity [16] of the same compound?
**A.** Its Activity is 3%.

**Q.** What about the Activity [17] of the same compound?
**A.** Its Activity is 3%.

**Q.** And the MIC50 [18]?
**A.** The MIC50 was 0.5 µg/mL.

**Q.** And the MIC90 [18]?
**A.** Its MIC90 is 2 µg/mL.

**Q.** And the MIC50 [19]?
**A.** The MIC50 was 16 µg/mL (≈ 30.9 µM).

**Q.** And the MIC90 [19]?
**A.** Its MIC90 is 128 µg/mL (≈ 247 µM).

**Q.** And the Activity [20]?
**A.** Its Activity is 0%.

**Q.** And the Activity [21]?
**A.** Its Activity is 0%.

**Q.** And the Activity [22]?
**A.** Its Activity is 0%.

**Q.** What about the Activity [23] of the same compound?
**A.** Its Activity is 71%.

**Q.** For `CC1(C)S[C@@H]2[C@H](NC(=O)[C@H](N)c3ccc(O)cc3)C(=O)N2[C@H]1C(=O)O` [AMOXICILLIN], which Activity [24] is on record?
**A.** Its Activity is 89%.

**Q.** And the Activity [25]?
**A.** Its Activity is 3%.

**Q.** What about the MIC50 [26] of the same compound?
**A.** The MIC50 was 0.25 µg/mL.

**Q.** What about the MIC90 [26] of the same compound?
**A.** The MIC90 was 2 µg/mL.

**Q.** What about the MIC50 [27] of the same compound?
**A.** The MIC50 was 4 µg/mL.

**Q.** And the MIC90 [27]?
**A.** Its MIC90 is 16 µg/mL.

**Q.** What about the Activity [28] of the same compound?
**A.** Its Activity is 30%.

**Q.** And the MIC50 [29]?
**A.** Its MIC50 is 8 µg/mL.

**Q.** And the MIC90 [29]?
**A.** The MIC90 was 32 µg/mL.

**Q.** What about the MIC50 [30] of the same compound?
**A.** The MIC50 was 8 µg/mL.

**Q.** What about the MIC90 [30] of the same compound?
**A.** The MIC90 was 32 µg/mL.

**Q.** What about the Activity [31] of the same compound?
**A.** The Activity was 6%.

**Q.** And the MIC50 [32]?
**A.** Its MIC50 is 0.5 µg/mL.

**Q.** And the MIC90 [32]?
**A.** Its MIC90 is 2 µg/mL.

**Q.** What about the Activity [33] of the same compound?
**A.** Its Activity is 94%.

**Q.** What about the MIC50 [34] of the same compound?
**A.** Its MIC50 is 0.5 µg/mL.

**Q.** And the MIC90 [34]?
**A.** Its MIC90 is 2 µg/mL.

**Q.** What about the Activity [35] of the same compound?
**A.** Its Activity is 53%.

**Q.** And the Activity [36]?
**A.** Its Activity is 63%.

**Q.** And the MIC [37]?
**A.** Its MIC is 0.12 µg/mL.

**Q.** And the MIC50 [38]?
**A.** Its MIC50 is 0.25 µg/mL.

**Q.** And the MIC90 [38]?
**A.** The MIC90 was 2 µg/mL.

**Q.** And the Activity [39]?
**A.** Its Activity is 3%.
